MC4R ag barr: human MC4R agonism via beta-arrestin; P32245; U2OS MC4R beta-arrestin complementation, luminescence; percent of melanotan II response, DMSO zero; 0.98% of 360,000 active; activation, % at 8.9 µM;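 active = activation above a per-plate cutoff, the mean activation of sample wells on that plate plus 3 SD, cut at about 8% in these data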
MC4R antagonist: human MC4R antagonism in cAMP assay; P32245; MC4R-expressing cells, MTII-stimulated cAMP, LANCE TR-FRET; inhibition, % at 6.5 µM; 0.48% of 360,000 active; AID 540295;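 active = inhibition above its plate's cutoff, the mean of tested wells on that plate plus 3 SD, cut at about 29% in these data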;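 also: 0% = Melanotan II alone and 100% = Melanotan II plus saturating MCL0020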
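system = U2OS cells with stable human MC4R expression | also added = Melanotan II challenge after compound preincubation | dosing = one concentration, 6.5 µM nominal | incubation = compound 30 min, challenge 1 h, detection 1 h | measured by = TR-FRET with Eu-cAMP and labeled anti-cAMP, 671 nm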
m5-HT2A agonist: activates the mouse 5-HT2A serotonin receptor; P35363; CHO-K1 mHTR2A beta-arrestin complementation, luminescence; percent of 30 µM serotonin response; activation, % at 7.6 µM; 0.66% of 360,000 active;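 active = activation above a run cutoff, the mean activation of all tested compounds plus 3 SD, cut at about 14% in these data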;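 also: 0% = plate median of compound wells and 100% = 30 µM serotonin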
Target sequence (P35363 whole entry, looked up): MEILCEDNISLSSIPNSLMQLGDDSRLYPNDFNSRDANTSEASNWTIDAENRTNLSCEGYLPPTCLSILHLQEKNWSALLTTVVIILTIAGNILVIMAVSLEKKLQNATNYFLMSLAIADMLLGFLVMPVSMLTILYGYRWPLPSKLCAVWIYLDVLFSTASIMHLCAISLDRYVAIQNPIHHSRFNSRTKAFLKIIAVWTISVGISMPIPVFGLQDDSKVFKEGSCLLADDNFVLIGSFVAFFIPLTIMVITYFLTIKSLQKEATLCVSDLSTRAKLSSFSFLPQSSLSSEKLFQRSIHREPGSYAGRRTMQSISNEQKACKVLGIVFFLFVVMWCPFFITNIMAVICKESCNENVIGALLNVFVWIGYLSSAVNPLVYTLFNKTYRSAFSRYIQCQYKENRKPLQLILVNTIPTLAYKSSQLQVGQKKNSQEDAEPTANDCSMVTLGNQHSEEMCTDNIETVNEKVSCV
EBI2 block: antagonists of human EBI2 receptor; P32249; EBI2 beta-arrestin recruitment, luminescence, 7a,25-OHC stimulated; inhibition, % at 5 µM; 0.81% of 360,000 active; in the data active = inhibition above about 38%;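 also: enzyme fragment complementation signal reports receptor beta-arrestin coupling in cells; 0% = agonist plus DMSO wells and 100% = wells without agonist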
EBI2 conf: confirmation of human EBI2 receptor antagonists; shares compounds with EBI2 block; EBI2 beta-arrestin luminescence, 7a,25-OHC antagonism; inhibition, % at 5 µM; 29% of 2,400 active;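 active = inhibition of at least 50%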
EBI2 ag: EBI2 agonism counter-screen; shares compounds with EBI2 block; 2,400 tested, under 10 active; activation, % at 5 µM; EBI2-expressing cells, agonist mode, luminescence, 60 min; 0% vehicle, 100% 7α,25-dihydroxycholesterol control;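 active = activation of at least 50%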
bGal cs: inhibits E. coli beta-galactosidase, counter-screen for EBI2 antagonists; shares compounds with EBI2 block; purified beta-galactosidase, luminescent Galacton Star, 15 min; inhibition, % at 5 µM; 1% of 2,400 active; AID 652176;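 active = replicate-average signal at least 3 plate SD below neutral wells, shown as high inhibition, flagging enzyme-inhibiting false positives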;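 also: 0% = DMSO wells with enzyme and 100% = wells lacking enzyme; higher means stronger loss of beta-gal luminescence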
* hit, by the source's call; x = not tested or not shown. Most compounds without a hit are left out; they make up all but 2.8% or so of the library.

SMILES	MC4R ag barr	MC4R antagonist	m5-HT2A agonist	EBI2 block	EBI2 conf	EBI2 ag	bGal cs
Cc1ccc2cccc(OCC(=O)NCCC3=CCCCC3)c2n1	-2	5	2	48*	24	1	2
COCCNC(=O)C1(C)CCN(C(=O)c2cccnc2Oc2ccccc2)C1 (configuration not stated)	0	-3	0	-22	x	x	x
COc1ccc(-c2sc3cc4c(cc3c2C#CC2(O)CCCCC2)OCO4)cc1	0	1	-1	-10	x	x	x
O=C(c1ccccc1)N1CCN(c2ccc([N+](=O)[O-])c(N3CCOCC3)c2)CC1	1	10	-4	-3	x	x	x
CCOC(=O)C1CCN(C(=O)/C=C/c2ccc(OC)cc2)CC1	0	12	0	87*	75*	0	-5
CCOC(=O)[C@H]1[C@H]2COc3ccc(Cl)cc3[C@@H]2N2C(=O)c3ccc(F)cc3NC(=O)[C@@]12C	0	11	1	-2	x	x	x
COc1ccc(-c2nc3c(c(=O)[nH]c(=O)n3Cc3ccccc3)n2Cc2ccccc2)cc1	1	6	-4	45*	10	2	-7
COc1ccc(NC(=O)c2csc(Cc3ccccc3)n2)cc1	0	6	2	40*	35	0	-17
CC(C)C[C@H]1CNC(=S)N1C[C@H]1CCCN1C[C@H](CC(C)C)N1C[C@H](Cc2ccc(O)cc2)N(CC2CCCCCC2)C1=S	x	x	1	60*	25	-1	-14
COc1cc(/C=C/C(=O)N2CCN(C(=O)/C=C/c3cc(OC)c(OC)c(OC)c3)CC2)cc(OC)c1OC	-1	6	-2	46*	20	-1	-21
CC1CC(=O)Nc2ccccc2N1C(=O)COc1ccccc1C(N)=O (configuration not stated)	1	9	8	0	x	x	x
O=C(NCc1cccc(C(F)(F)F)c1)c1cc(Cl)ccc1Cl	3	23	2	19	x	x	x
C/C(=N\NC(=O)c1nnn(-c2nonc2N)c1CN(C)c1ccccc1)c1ccccc1O	0	-1	-1	-5	x	x	x
O=C(COc1ccc2ccccc2c1)N1CCN(C(=O)c2cccnc2)CC1	-2	-3	5	78*	64*	-1	-16
COC(=O)[C@]12CCCCC=C1N(Cc1cccc3ccccc13)C(=O)[C@H](CC(=O)NCCCCc1ccccc1)C2	x	x	-6	47*	36	1	4
O=C(/C=C/c1cc2c(cc1Br)OCO2)NCc1ccc(F)cc1	8	3	-4	-6	x	x	x
CC(=O)CSc1nc2nccnc2[nH]1	-1	10	10	-9	x	x	x
NC(=O)[C@@H]1CC2(CC(c3cccc(NC(=O)COc4ccc(Cl)cc4)c3)=NO2)CN1C(=O)COc1ccc(Cl)cc1 (some centres not stated)	-1	12	0	53*	24	-1	-18
O=C(Nc1ccc2c(c1)OCCO2)C1C(c2ccccc2)=Nc2ccccc2N1C(=O)c1cccnc1 (configuration not stated)	x	x	3	-9	x	x	x
OCc1nc2ccccc2n1Cc1ccc(Cl)cc1	1	9	-5	8	x	x	x
C#Cc1ccc([C@H]2C=C(C(=O)N3CCN(Cc4ccc5c(c4)OCO5)CC3)O[C@@H](OCC)[C@@H]2CCCO)cc1	-1	14	-1	55*	22	1	5
CCOC(=O)c1sc(NC(=O)/C=C/c2cnn(CC)c2C)c(C(=O)OCC)c1C	3	5	4	40*	35	1	10
c1ccc(C(c2ccccc2)c2ccn[nH]2)cc1	0	-1	-4	0	x	x	x
O=C(CCC(=O)N1CCOc2ccccc21)Nc1ccccc1Cl	-1	1	-4	-1	x	x	x
O=C(Nc1ccccc1N1CCCC1)c1ccccc1Cl	1	-3	-4	0	x	x	x
SMILES	MC4R ag barr	MC4R antagonist	m5-HT2A agonist	EBI2 block	EBI2 conf	EBI2 ag	bGal cs
Cc1ccccc1N1CCN(C2CCCN(C(=O)CSc3ccccn3)C2)CC1 (configuration not stated)	-1	2	-6	-10	x	x	x
NNC(=O)CNC(c1ccccc1)c1cc(Br)ccc1N (configuration not stated)	2	-2	-1	-6	x	x	x
CCOc1ccc(NC(=S)Nc2ccccc2C2(C)CC2)cc1	2	1	3	60*	20	2	4
CCc1ccc(OCC(=O)NNC(=O)CSc2ncnc3sc(C)c(C)c23)cc1	4	3	-5	70*	35	2	3
COc1ccc(CCNC(=O)C23CN(Cc4ccccc4)CC2C(c2ccc([N+](=O)[O-])cc2)=NO3)cc1 (configuration not stated)	-1	14	-4	61*	30	-2	-12
C[C@H](CO)N1C[C@H](C)[C@@H](CN(C)C(=O)OCc2ccccc2)OCc2cn(nn2)CCCC1=O	0	19	2	-6	x	x	x
COc1ccc(/C=C/C(=O)N2CCN(S(=O)(=O)c3ccccc3)CC2)cc1OC	-2	6	-1	46*	20	1	4
COc1ccc(NC(=S)Nc2cc(C(F)(F)F)ccc2F)cc1	-3	-5	4	43*	8	0	-11
CCOC(=O)CSc1nc(N)c(C#N)c(-c2cccs2)c1C#N	-1	4	-2	-3	x	x	x
CCOC(=O)N1CCN(C(=O)c2cc3cc(F)ccc3[nH]2)CC1	-1	-3	1	81*	53*	0	-2
O=C(NCc1ccccc1F)C1CC(=O)N(Cc2ccco2)C1 (configuration not stated)	-1	6	4	-1	x	x	x
CNc1ccc(C(=O)N2CCN(S(=O)(=O)c3ccc4c(c3)OCCCO4)CC2)cc1[N+](=O)[O-]	-2	14	3	47*	29	1	8
CCc1nc2ccc(C(=O)NCCOc3ccc(OC)cc3)cn2c1N(C)Cc1cccs1	3	12	-5	57*	40	0	-13
O=C(CSc1nnnn1-c1ccccc1)NCCCN1CCCC1=O	-2	5	3	6	x	x	x
CCN1CCN(C(=O)/C=C/c2ccc(F)cc2)CC1	1	9	-4	84*	71*	0	5
COC(=O)c1ccc2cn[nH]c2c1	0	7	7	-7	x	x	x
Cc1ccc(OCC(=O)NNC(=O)CSc2ncnc3sc(C)c(C)c23)cc1	-4	-3	11	66*	29	0	9
COc1cc(/C=C(/C#N)C(=O)Nc2ccc(C)cc2)ccc1Oc1nc(Cl)ncc1F	-3	-14	-1	49*	46	-1	-13
CC1(C(=O)NS(=O)(=O)c2cccc(OC(F)F)c2)CCN1C(=O)Cc1cccs1 (configuration not stated)	0	1	-6	2	x	x	x
Cc1sc2ncnc(N/N=C/c3cccc(O)c3)c2c1C	-2	5	0	5	x	x	x
CCCCCOC(=O)Cn1c(=O)oc2ccccc21	1	21	4	-7	x	x	x
COc1ccc(NC(=O)N2CCN(c3ccc([N+](=O)[O-])cc3)CC2)cc1OC	-4	20	5	-10	x	x	x
CCN(CC)Cc1ccccc1CNC(=O)c1cccc(S(=O)(=O)Nc2ccc3c(c2)OCO3)c1	-1	6	-8	-5	x	x	x

Bioassay records: PubChem BioAssay, several laboratories
